Test [1] is described as follows: Metal chelating activity assessed as Fe2+-compound complex formation incubated for 15 mins by Ferrozine based assay. The gist of the method:
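FeSO₄ (25 µM) in water incubated with or without test compound (100 µM, DMSO) for 15 min at room temperature, 300 µL final. Ferrozine then added (1 mM final), shaken 15 min at room temperature. Absorbance of the ferrozine–Fe(II) magenta complex read at 562 nm; chelation seen as reduced complex formation.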

Test [2] addresses T1, Fatty-acid amide hydrolase 1 (Homo sapiens, UniProt O00519).
T1 sequence (O00519 whole entry): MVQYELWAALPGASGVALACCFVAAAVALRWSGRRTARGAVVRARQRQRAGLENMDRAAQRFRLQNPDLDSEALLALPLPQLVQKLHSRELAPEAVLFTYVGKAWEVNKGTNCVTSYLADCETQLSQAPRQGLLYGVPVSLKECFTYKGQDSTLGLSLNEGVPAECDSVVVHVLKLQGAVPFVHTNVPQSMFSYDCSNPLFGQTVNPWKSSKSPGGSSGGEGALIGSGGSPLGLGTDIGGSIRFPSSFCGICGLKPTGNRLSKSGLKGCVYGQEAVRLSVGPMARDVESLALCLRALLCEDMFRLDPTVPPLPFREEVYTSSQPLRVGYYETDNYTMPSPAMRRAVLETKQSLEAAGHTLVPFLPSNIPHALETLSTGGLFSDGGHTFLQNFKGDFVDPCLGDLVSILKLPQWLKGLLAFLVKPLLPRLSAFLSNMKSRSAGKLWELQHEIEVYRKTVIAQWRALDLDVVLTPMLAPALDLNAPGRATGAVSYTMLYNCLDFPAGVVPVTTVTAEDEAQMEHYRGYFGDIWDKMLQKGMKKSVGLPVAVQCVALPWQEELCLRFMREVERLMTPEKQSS
The test can be described thus: Inhibition of recombinant human FAAH using AMC-AA as substrate preincubated for 10 mins followed by substrate addition measured after 2 hrs by fluorometric assay. The gist of the method:
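Human recombinant FAAH preincubated with inhibitor at various concentrations in Tris-HCl 125 mM, Na₂EDTA 1 mM, pH 9.0, 10 min at room temperature with shaking. AMC-AA substrate then added (1 µM final); fluorescence read every 30 s for 2 h at 37 °C (ex 340/em 450 nm). Percent inhibition from no-inhibitor controls and no-enzyme blanks; IC50 from at least three independent runs in triplicate.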

Test [3] deals with T2, Cannabinoid receptor 2 (Homo sapiens, UniProt P34972). The test can be described thus: Displacement of [3H]CP55940 from recombinant human CB2 receptor expressed in HEK293 cell membrane incubated for 90 mins by beta scintillation counter method. The class given is cell membranes. The gist of the method: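 HEK293 membranes stably expressing human CB2 (50 µg protein/well) competed with 0.2 nM [3H]-CP55,940 (final) against test compound at 10⁻¹²–10⁻⁵ M in Tris-HCl 50 mM, EGTA 2.5 mM, MgCl₂ 5 mM, 0.1% fatty-acid-free BSA, pH 7.4; 90 min at 30 °C. Nonspecific binding defined with 10 µM GW405833.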
T2 sequence (P34972 whole entry): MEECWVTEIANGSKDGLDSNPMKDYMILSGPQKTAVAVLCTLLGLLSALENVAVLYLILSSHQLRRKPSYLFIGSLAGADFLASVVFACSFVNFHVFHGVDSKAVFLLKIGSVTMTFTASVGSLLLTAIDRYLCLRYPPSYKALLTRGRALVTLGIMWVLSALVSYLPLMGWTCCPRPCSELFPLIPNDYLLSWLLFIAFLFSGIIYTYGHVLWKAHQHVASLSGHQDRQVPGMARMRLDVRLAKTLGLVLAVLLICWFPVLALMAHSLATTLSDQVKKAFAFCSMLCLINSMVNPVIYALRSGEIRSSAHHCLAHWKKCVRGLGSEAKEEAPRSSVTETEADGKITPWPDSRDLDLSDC
For orientation: Displacement assays read how much labelled ligand stays bound in the presence of the test substance.

Test [4] deals with T2, Cannabinoid receptor 2. The test can be described thus: Agonist activity at human CB2 receptor overexpressed in CHO-K1 cells assessed as cAMP level incubated for 30 mins by luminescence based assay. The class given is functional, cell-based. The gist of the method: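 CHO-K1 cells overexpressing human CB2R were plated at 30 000 cells/well and held overnight at 37 °C, 5% CO2. Test samples were added as dose–response solutions with NKH-477 to stimulate adenylate cyclase, then incubated 30 min at 37 °C. cAMP was detected by luminescence after cell lysis. Values were normalized to NKH-477 alone as 100% response. Three independent experiments were run in triplicate.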
A general note: Cyclic AMP is a second messenger, typically raised through Gs and lowered through Gi signalling.

Test [5] concerns the target Cannabinoid receptor 2 (Mus musculus, UniProt P47936). The test can be described thus: Agonist activity at mouse CB2 receptor transfected in CHO-K1 cells assessed as beta2-arrestin recruitment incubated for 90 mins by luminescence based assay. The test is classed as functional, cell-based. In a few lines:
(§1)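 PathHunter eXpress kit using mouse CB2 receptor in CHO-K1 cells. Cells were seeded 48 h before the assay in kit medium. Compounds in cell plating reagent were incubated 90 min at 37 °C, 5% CO2. Working detection solution was then added for 60 min at room temperature to read β-arrestin recruitment.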
(In general: Recruitment of arrestin is a read-out of receptor activation apart from second messengers.)

Another test deals with Cannabinoid receptor 1 (Homo sapiens, UniProt P21554). The experiment in a line: […] human CB1 receptor in CHO cells incubated for 15 mins by plate reader analysis relative to control. The test is classed as cell-based. The gist of the method: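 CHO-CB1 C3 cells (human CB1) were seeded at 8000 cells/well in medium with dialyzed FBS and preincubated 15 min at 37 °C. Compounds or the CP55940 control were added for 15 min at 37 °C, then forskolin 10 µM for 5 min. cAMP was read by HTRF after 1 h at room temperature (λex 320 nm, λem 620-665 nm).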
Sequence of Cannabinoid receptor 1 (P21554 whole entry): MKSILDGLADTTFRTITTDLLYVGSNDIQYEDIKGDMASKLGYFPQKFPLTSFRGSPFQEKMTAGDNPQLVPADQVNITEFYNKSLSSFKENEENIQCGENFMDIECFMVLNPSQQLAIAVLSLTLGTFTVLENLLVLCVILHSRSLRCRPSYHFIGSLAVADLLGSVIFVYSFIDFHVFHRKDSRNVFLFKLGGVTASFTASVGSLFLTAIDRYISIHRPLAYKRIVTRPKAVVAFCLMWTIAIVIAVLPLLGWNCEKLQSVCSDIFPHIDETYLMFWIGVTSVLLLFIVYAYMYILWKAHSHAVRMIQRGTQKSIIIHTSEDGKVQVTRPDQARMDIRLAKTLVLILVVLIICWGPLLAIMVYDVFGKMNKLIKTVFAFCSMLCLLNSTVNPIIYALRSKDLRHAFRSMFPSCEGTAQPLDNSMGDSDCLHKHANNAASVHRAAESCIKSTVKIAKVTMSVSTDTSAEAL

The target of test [6] is Cannabinoid receptor 2 (Mus musculus) (UniProt P47936). The experiment in a line: Agonist activity at mouse CB2 receptor transfected in CHO-K1 cells assessed as beta2-arrestin recruitment incubated for 90 mins by luminescence based assay relative to control. The class given is functional, cell-based. Particulars: filed as agonist. The gist of the method:
as §1

Test [7] relates to THP-1. The test can be described thus: Antiinflammatory activity in human THP-1 macrophages assessed as decrease in IL-6 level incubated for 24 hrs by ELISA based qRT-PCR analysis. The class given is functional, cell-based. In a few lines: (§2)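 THP-1 cells were seeded at 1 x 10⁵ cells/ml for 48 h. For macrophages, cells were differentiated with 0.01 µM PMA for 48 h; monocytes received no PMA. Cells were then given 24 h with or without 10 µg/ml LPS, plus ligands alone or with the CB2R inverse agonist JTE907 (10 µM). Cytokines were measured in 5 µL supernatant (from 1 x 10⁴ cells) by ProQuantum immunoassay, read as pg/ml from kit titration curves; n=3.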

The subject of test [8] is THP-1. The experiment in a line: Antiinflammatory activity in human THP-1 macrophages assessed as increase in IL-10 level incubated for 24 hrs by ELISA based qRT-PCR analysis. The class given is functional, cell-based. In a few lines:
as §2

Test [9] has as its system THP-1. The experiment in a line: Antiinflammatory activity in LPS-activated human THP-1 monocytes assessed as decrease in IL-6 level incubated for 24 hrs by ELISA based qRT-PCR analysis. The test is classed as functional, cell-based. The gist of the method:
as §2

This is an account of results in ChEMBL document CHEMBL5316280, “Development of N-(1-Adamantyl)benzamides as Novel Anti-Inflammatory Multitarget Agents Acting as Dual Modulators of the Cannabinoid CB2 Receptor and Fatty Acid Amide Hydrolase” (J Med Chem, 2023).

The structures appear in SMILES notation. Activity calls are given as the source filed them. No cut-off for these calls is given here. Where only a bound is given, the exact number is not on record here.

Sequence of Cannabinoid receptor 2 (Mus musculus) (P47936 whole entry): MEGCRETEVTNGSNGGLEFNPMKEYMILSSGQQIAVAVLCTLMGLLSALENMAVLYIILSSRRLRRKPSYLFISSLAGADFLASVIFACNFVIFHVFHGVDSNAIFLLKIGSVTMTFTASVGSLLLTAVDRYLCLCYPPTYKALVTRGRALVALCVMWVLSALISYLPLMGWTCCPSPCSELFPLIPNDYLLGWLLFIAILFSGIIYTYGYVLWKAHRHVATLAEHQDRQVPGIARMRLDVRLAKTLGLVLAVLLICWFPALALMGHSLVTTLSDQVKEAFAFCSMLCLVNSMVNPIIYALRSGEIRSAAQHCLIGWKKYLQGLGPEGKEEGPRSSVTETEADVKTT
Sequence of Cannabinoid receptor 2 (Mus musculus, UniProt P47936) (P47936 whole entry): as above

Usually IC50 stands for the concentration that inhibits the measured activity by half. In general, Ki refers to a measure of affinity in units of concentration, obtained from inhibition or displacement. In the case of `O=C(NC12CC3CC(CC(C3)C1)C2)c1cccc(OCc2ccccc2)c1`, the outcome in test [1] was Active. The half-inhibitory concentration (IC50) in test [2] came to 24.1 µM. Moreover, the inhibition constant Ki at Cannabinoid receptor 2 [3] stood at 0.313 µM.

For `O=C(NC12CC3CC(CC(C3)C1)C2)c1ccccc1`, the result in [1] was Active. Also, the IC50 in test [2] was determined as 23.4 µM.

On to `COc1ccc(C(=O)NC23CC4CC(CC(C4)C2)C3)cc1`, for which the result in test [1] was Active. The IC50 in test [2] was more than 50 µM. For the same molecule, the Ki on Cannabinoid receptor 2 [3] stood at 2.45 µM.

In general, EC50 refers to the concentration giving half of the maximal effect. Consider `CCCC(C)(C)c1ccc2c(c1)OC(C)(C)[C@@H]1CC=C(C)C[C@@H]21`, for which the concentration for a half-maximal effect (EC50) on Cannabinoid receptor 2 [4] is 0.169 µM.

`COc1ccccc1C(=O)NC12CC3CC(CC(C3)C1)C2`: in test [1], the outcome was Active. For the same molecule, the IC50 in test [2] was 48.5 µM. Further, the Ki at Cannabinoid receptor 2 [3] turned out to be 0.387 µM.

Usually Emax stands for the size of the effect at its maximum, as opposed to the concentration needed. Take `CCCCCCC(C)(C)c1ccc([C@H]2C[C@@H](O)CC[C@@H]2CCCO)c(O)c1`: the EC50 at Cannabinoid receptor 2 [5] was 0.0004 µM. Further, the Emax (on Cannabinoid receptor 1; in test [6]) was 100% each time.

Consider `COc1cc(Br)cc(C(=O)NC23CC4CC(CC(C4)C2)C3)c1OC`, for which the outcome in test [1] was Active. Moreover, the IC50 in [2] amounted to 44.6 µM. The Ki on Cannabinoid receptor 2 [3] is 0.139 µM.

Turning to `O=C(NC12CC3CC(CC(C3)C1)C2)c1ccc(OCc2ccccc2)cc1`, the outcome in [1] was Active. The concentration for half-maximal inhibition (IC50) in test [2] turned out to be 19.5 µM. Further, the inhibitory constant (Ki) on Cannabinoid receptor 2 [3] turned out to be 3.85 µM.

With `O=C(NC12CC3CC(CC(C3)C1)C2)c1ccccc1O`, the result in [1] was Active. Besides, in test [2], the 50% inhibitory concentration (IC50) was more than 50 µM.

For `COc1cccc(C(=O)NC23CC4CC(CC(C4)C2)C3)c1OC`, the outcome in [1] was Active. Further, the half-inhibitory concentration (IC50) in [2] is more than 50 µM. Also, the Ki at Cannabinoid receptor 2 [3] was determined as 0.0876 µM.

Turning to `COc1ccc(C(=O)NC23CC4CC(CC(C4)C2)C3)cc1OC`, the result in test [1] was Active. The IC50 in test [2] is more than 50 µM. Also, the inhibition constant Ki on Cannabinoid receptor 2 [3] amounted to 3 µM.

On to `COc1cccc(C(=O)NC23CC4CC(CC(C4)C2)C3)c1O`, for which the outcome in test [1] was Active. In test [2], the IC50 was more than 50 µM. In addition, the inhibition constant Ki on Cannabinoid receptor 2 [3] came to 0.153 µM.

In the case of `O=C(NC12CC3CC(CC(C3)C1)C2)c1ccc(O)cc1`, in test [1], the outcome was Active. In test [2], the IC50 is more than 50 µM. In addition, the Ki on Cannabinoid receptor 2 [3] was found to be 1.06 µM.

`COc1cccc(C(=O)NC23CC4CC(CC(C4)C2)C3)c1`: the result in test [1] was Active. For the same molecule, the IC50 in test [2] worked out at 32.3 µM. Further, at Cannabinoid receptor 2 [3], the inhibition constant Ki was 0.51 µM.

With `O=C(NC12CC3CC(CC(C3)C1)C2)c1cccc(O)c1`, the outcome in test [1] was Active. Besides, the 50% inhibitory concentration (IC50) in [2] came to 25.6 µM.

Consider `O=C(NC1CCCCC1)c1cn(CCN2CCOCC2)c2cc(Cl)ccc2c1=O`, for which the result in the test with THP-1 [7], in the test on THP-1 [8] and in the test on THP-1 [9] was inactive.

For the molecule `COc1cc(Br)cc(C(=O)NC23CC4CC(CC(C4)C2)C3)c1OCc1ccccc1`, in [1], the outcome was Active. Also, in test [2], the IC50 turned out to be 8.8 µM. For the same molecule, the inhibition constant (Ki) on Cannabinoid receptor 2 [3] was 3.2 µM.

Regarding `COc1cc(Br)cc(C(=O)NC23CC4CC(CC(C4)C2)C3)c1O`, the outcome in test [1] was Active. Moreover, the concentration for half-maximal inhibition (IC50) in [2] amounted to 38.4 µM.
